Measurements reported in ChEMBL document CHEMBL4152390, “Discovery of the First-in-Class Dual Histone Deacetylase-Proteasome Inhibitor” (J Med Chem, 2018).
Activity calls are given as the source filed them. No cut-off for these calls is given here.

Legend:
SEM cells [1] = assay: Inhibition of HDAC6/chymotrypsin-like activity of 20S proteasome in human SEM cells assessed as increase in BIP protein expression at 0.1 to 10 uM after 18 hrs by Western blot assay; format: cell-based
How it was run: (§1)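 Cells treated 18 h at indicated concentrations; lysates analysed by western blot for heat shock (Grp94, HSP70, HSP40, HSP27), UPR (BIP, ATF4, ATF6, pJNK) and autophagy (LC3B, p62) proteins.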

PBMC = assay: cells; format: ADME, cell-based; settings: Homo sapiens, 72 h
[2] = biological target: T1, Proteasome component C5 (Homo sapiens) (UniProt P20618); assay: Inhibition of caspase-like activity of 20S proteasome in human HL60 cells at 4 nM to 25 uM using Z-nLPnLD-aminoluciferin as substrate after 2 hrs by proteasome-Glo assay; format: cell-based
T1 sequence (whole entry): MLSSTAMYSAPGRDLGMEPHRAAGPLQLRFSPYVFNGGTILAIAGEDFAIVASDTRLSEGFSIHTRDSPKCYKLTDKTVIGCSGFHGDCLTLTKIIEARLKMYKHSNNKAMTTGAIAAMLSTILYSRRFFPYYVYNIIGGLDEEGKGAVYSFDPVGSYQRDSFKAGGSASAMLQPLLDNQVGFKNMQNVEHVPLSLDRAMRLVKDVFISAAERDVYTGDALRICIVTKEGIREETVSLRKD

SEM cells [3] = assay: Induction of early differentiation of human SEM cells assessed as increase in CD14 expression at IC50 to 2 times IC50 after 72 hrs by FACS analysis; format: functional, cell-based
How it was run: (§2)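 Surface CD11b and CD14 measured by FACS using fluorochrome-coupled monoclonal antibodies with matched isotype controls, after treatment in liquid medium.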

SEM cells [4] = assay: Inhibition of HDAC6/chymotrypsin-like activity of 20S proteasome in human SEM cells assessed as increase in HSP70 protein expression at 0.1 to 10 uM after 18 hrs by Western blot assay; format: cell-based; how it was run: as §1
[5] = biological target: T2, Proteasome Macropain subunit MB1 (Homo sapiens, UniProt P28074); assay: Inhibition of chymotrypsin-like activity of 20S proteasome in imatinib-resistant human SUP-B15 cells using Suc-LLVY aminoluciferin as substrate after 2 hrs by proteasome-Glo assay; format: cell-based
T2 sequence (P28074 whole entry): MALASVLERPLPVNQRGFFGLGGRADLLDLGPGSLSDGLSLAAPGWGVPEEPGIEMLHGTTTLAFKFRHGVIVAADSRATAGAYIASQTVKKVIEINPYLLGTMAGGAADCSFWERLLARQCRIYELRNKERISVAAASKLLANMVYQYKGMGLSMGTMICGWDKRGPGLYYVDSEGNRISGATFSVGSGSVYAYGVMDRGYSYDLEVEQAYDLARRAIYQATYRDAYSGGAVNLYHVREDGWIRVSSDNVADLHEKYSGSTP

SEM cells [6] = assay: Cell cycle arrest in human SEM cells assessed as reduction in cell levels at G2/M phase at IC50 to 2 times IC50 after 48 hrs by propidium iodide staining-based FACS analysis; format: functional
[7] = biological target: T2, Proteasome Macropain subunit MB1; assay: Inhibition of chymotrypsin-like activity of 20S proteasome in human HL60 cells using Suc-LLVY aminoluciferin as substrate after 2 hrs by proteasome-Glo assay; format: cell-based
[8] = biological target: Histone deacetylase 3/Nuclear receptor corepressor 2 (HDAC3/NCoR2) (Homo sapiens, UniProt O15379); format: ADME, cell-based
Histone deacetylase 8 = biological target: T3, Histone deacetylase 8 (Homo sapiens, UniProt Q9BY41); assay: Inhibition of C-terminal His-tagged recombinant human HDAC8 expressed in baculovirus infected insect cells using RHK(Ac)K(Ac)AMC as substrate by fluorescence-based assay
T3 sequence (Q9BY41 whole entry): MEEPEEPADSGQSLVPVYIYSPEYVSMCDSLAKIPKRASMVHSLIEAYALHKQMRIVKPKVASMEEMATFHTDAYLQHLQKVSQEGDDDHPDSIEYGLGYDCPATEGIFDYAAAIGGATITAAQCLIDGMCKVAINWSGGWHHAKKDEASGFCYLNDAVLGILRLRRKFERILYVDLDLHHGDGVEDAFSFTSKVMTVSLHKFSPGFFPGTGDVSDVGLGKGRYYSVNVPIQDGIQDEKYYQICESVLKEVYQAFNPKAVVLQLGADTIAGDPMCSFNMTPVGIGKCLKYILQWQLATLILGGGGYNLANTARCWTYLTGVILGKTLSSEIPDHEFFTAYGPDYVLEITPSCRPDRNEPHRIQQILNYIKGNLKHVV

SEM cells [9] = assay: Induction of apoptosis in human SEM cells at IC50 to 2 times IC50 after 48 hrs by annexin V/propidium iodide staining-based FACS analysis relative to control; format: functional
How it was run: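 After 48 h treatment at IC50 or 2x IC50, cells double-stained with annexin V and PI and analysed by FACS. Cells scored as living, early apoptotic (annexin V+), late apoptotic (both+) or necrotic (PI+).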

[10] = biological target: Proteasome Macropain subunit (Homo sapiens) (UniProt P49721); assay: Inhibition of trypsin-like activity of 20S proteasome in human SEM cells at 4 nM to 25 uM using Z-LRR-aminoluciferin as substrate after 2 hrs by proteasome-Glo assay; format: cell-based
KCL-22 = assay: Cytotoxicity against human KCL22 cells after 72 hrs by CellTiter-Glo luminescent cell viability assay; format: functional, cell-based; settings: KCL-22, 72 h
How it was run: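 Inhibitors dispensed in increasing concentrations (50 nM–25 μM) and cells exposed 72 h. Viability read by ATP-dependent luminescence (CellTiter-Glo). Raw data normalized to controls. IC50 obtained by sigmoid dose–response fit with non-linear regression.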

SEM cells [11] = assay: Induction of early differentiation of human SEM cells assessed as increase in CD11b expression at IC50 to 2 times IC50 after 72 hrs by FACS analysis; format: functional, cell-based; how it was run: as §2
[12] = biological target: Proteasome Macropain subunit (Homo sapiens) (UniProt P49721); assay: Inhibition of trypsin-like activity of 20S proteasome in human HL60 cells at 4 nM to 25 uM using Z-LRR-aminoluciferin as substrate after 2 hrs by proteasome-Glo assay; format: cell-based
[13] = Cytotoxicity against human RPMI18226 cells after 72 hrs by CellTiter-Glo luminescent cell viability assay; format: functional, cell-based; settings: RPMI18226, 72 h

Sequence of Proteasome Macropain subunit (Homo sapiens) (P49721 whole entry): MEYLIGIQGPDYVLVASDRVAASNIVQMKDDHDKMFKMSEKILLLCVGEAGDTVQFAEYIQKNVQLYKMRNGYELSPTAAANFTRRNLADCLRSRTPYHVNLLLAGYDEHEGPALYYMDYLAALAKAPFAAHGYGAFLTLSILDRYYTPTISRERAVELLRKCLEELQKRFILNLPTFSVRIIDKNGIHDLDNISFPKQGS
Sequence of Histone deacetylase 3/Nuclear receptor corepressor 2 (HDAC3/NCoR2) (O15379 whole entry): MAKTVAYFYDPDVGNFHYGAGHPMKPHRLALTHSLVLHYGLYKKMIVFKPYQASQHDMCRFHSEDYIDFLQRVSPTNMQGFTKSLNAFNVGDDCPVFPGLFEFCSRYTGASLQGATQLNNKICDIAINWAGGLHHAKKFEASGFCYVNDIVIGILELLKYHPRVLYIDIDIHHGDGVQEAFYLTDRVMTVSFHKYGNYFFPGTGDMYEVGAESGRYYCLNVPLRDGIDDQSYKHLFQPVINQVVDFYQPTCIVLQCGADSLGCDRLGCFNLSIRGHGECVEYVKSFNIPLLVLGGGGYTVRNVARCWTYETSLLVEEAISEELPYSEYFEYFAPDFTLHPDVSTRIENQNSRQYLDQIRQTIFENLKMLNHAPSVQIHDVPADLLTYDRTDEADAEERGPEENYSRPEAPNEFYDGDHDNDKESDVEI
Sequence of Histone deacetylase 3/Nuclear receptor corepressor 2 (HDAC3/NCoR2) (Q9Y618 whole entry, further chain): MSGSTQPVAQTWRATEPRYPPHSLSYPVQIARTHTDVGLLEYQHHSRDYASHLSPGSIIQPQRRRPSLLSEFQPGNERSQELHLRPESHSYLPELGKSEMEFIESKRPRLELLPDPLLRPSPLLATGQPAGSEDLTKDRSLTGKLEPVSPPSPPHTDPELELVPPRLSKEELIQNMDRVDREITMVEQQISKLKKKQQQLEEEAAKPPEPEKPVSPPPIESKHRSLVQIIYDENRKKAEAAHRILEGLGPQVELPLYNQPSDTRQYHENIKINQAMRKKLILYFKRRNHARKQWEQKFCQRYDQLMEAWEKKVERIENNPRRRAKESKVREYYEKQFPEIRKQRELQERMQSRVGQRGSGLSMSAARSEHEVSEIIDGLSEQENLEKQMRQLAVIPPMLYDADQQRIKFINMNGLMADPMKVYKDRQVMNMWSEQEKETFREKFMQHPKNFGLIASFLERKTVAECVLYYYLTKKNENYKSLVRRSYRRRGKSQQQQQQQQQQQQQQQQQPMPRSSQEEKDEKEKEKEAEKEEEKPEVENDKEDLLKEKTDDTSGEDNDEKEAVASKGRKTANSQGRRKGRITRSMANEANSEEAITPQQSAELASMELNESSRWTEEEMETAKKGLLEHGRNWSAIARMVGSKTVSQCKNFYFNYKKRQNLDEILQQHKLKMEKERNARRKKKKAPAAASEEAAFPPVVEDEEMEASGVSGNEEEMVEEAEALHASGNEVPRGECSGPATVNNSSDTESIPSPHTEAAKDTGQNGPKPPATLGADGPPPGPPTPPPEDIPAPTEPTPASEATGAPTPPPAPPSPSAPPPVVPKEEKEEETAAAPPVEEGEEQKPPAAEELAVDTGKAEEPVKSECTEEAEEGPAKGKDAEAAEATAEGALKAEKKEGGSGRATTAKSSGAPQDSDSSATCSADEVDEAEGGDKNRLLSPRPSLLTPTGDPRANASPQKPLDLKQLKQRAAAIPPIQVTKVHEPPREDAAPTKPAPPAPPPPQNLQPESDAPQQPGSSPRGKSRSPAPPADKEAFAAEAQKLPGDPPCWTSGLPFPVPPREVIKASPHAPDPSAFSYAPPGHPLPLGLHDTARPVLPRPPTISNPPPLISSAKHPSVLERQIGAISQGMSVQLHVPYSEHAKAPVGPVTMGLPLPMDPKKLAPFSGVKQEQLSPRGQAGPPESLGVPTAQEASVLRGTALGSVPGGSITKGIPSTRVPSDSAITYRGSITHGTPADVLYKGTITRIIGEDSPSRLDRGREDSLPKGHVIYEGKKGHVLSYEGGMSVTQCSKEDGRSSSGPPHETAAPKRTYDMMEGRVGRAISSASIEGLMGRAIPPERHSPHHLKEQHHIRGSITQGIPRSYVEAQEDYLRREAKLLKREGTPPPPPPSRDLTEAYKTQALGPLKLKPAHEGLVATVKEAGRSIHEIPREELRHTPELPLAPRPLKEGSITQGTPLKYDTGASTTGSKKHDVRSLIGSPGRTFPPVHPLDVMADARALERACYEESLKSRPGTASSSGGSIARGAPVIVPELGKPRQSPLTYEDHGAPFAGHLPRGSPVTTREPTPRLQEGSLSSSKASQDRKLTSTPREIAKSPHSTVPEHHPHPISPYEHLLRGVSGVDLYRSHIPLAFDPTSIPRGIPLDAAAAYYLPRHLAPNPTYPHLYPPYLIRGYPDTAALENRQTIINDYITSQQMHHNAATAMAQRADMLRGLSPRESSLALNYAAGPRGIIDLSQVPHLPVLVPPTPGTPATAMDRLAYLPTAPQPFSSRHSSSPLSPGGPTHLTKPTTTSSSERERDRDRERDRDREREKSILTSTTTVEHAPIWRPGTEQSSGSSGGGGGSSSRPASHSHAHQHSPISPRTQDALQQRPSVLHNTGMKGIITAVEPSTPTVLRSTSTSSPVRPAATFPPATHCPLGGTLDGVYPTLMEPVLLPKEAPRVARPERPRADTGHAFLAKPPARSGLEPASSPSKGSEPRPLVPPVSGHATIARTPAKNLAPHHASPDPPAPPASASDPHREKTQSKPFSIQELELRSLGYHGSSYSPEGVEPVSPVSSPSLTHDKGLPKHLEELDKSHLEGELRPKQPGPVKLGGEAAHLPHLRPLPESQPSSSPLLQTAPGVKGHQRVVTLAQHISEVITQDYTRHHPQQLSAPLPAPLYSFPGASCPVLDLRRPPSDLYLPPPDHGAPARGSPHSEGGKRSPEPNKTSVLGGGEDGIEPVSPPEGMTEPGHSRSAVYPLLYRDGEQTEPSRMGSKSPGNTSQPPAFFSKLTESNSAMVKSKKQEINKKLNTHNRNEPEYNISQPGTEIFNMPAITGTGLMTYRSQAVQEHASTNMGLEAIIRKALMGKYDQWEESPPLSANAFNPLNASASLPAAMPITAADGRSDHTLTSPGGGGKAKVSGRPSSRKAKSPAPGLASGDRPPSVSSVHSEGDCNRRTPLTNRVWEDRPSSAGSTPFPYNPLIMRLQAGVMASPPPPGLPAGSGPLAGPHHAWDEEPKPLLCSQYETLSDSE

inhibition [2]: inactive | IC50 [5]: 820 nM | IC50 [7]: 260 nM | IC50 [8]: 15 µM | IC50 (Histone deacetylase 8): 530 nM | inhibition [10]: inactive | inhibition [12]: inactive
Structure (SMILES): C[C@H](NC(=O)[C@H](CC(=O)NCC(C)(C)C)NC(=O)c1ccc(C(=O)NO)cc1)C(=O)NCc1ccccc1
inhibition (SEM cells [1]): Active | IC50 (PBMC): > 25 µM | Activity (SEM cells [3]): Active | inhibition (SEM cells [4]): Active | Activity (SEM cells [6]): Active | fold change (FC) (SEM cells [9]): 5 | IC50 (KCL-22): 3.14 µM | Activity (SEM cells [11]): Active | IC50 [13]: 1750 nM
